# Screening data as filed in PubChem.
# Hits are enriched below; roughly 1.4% of the tested compounds scored in any of these assays.
# GSK3 alpha inh = inhibitors of human GSK-3 alpha kinase. P49840. ADP-Glo luminescence, 60 min. 320,000 compounds, 0.1% hits. inhibition, % at 10 µM;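 active = more than half of replicates show inhibition above 20%; inconclusive = some but at most half of replicates above 20% inhibition; inactive = no replicate shows inhibition above 20%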;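 note: GST-tagged GSK-3 alpha with peptide substrate and 25 µM ATP; 0% = DMSO neutral wells and 100% = GW8510 positive control wells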
# INS-1E GSIS act = primary screen for activators of insulin secretion dependent on glucose, INS-1E cells, GLuc reporter luminescence; INS-1E GLuc reporter insulin secretion, 2-3 h; activation, % at 16.6 µM; 370,000 compounds, 0.61% hits;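 active = lowest replicate activation of at least 40%, so every replicate reaches that level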;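 note: 0% = median of neutral control wells and 100% = median of IBMX positive control wells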
# HIV Env fusion = blocks HIV Env-driven cell-cell fusion; inhibition, % at 12.3 µM; 360,000 compounds, 1.1% hits; HeLa-JRFL Env/CEM21 cell fusion, luciferase;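 active = mean replicate inhibition score of at least 50 and every replicate individually at or above 50; inconclusive = only one of the two criteria met; inactive = mean below 50 and not all replicates reaching 50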;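 note: 0% = plate neutral controls and 100% = maraviroc near 300 nM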
# STK33 kinase inh = inhibitors of human STK33 kinase; inhibition, % at 10 µM; 320,000 compounds, 0.073% hits; purified STK33, MBP phosphorylation, ADP-Glo luminescence; Q9BYT3;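 active = inhibition at or above 25%, using the most active replicate where run in duplicate; inactive = inhibition below 25%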
# GSK3beta inhib = blocks human GSK3beta kinase activity; GST-GSK3beta kinase, ADP-Glo luminescence, 60 min; stronger effect = lower value; 300,000 compounds, 0.038% hits; AID 2097; activity score (negative = inhibition), % at 10 µM;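 active = more than half of replicate wells score below -50%, meaning over 50% inhibition versus plate controls; inconclusive = some replicates but at most half score below -50%; inactive = no replicate scores below -50%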;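 note: 0% = median DMSO wells and -100% = median GW8510 positive control wells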
# Target sequence (P49841 whole entry, looked up): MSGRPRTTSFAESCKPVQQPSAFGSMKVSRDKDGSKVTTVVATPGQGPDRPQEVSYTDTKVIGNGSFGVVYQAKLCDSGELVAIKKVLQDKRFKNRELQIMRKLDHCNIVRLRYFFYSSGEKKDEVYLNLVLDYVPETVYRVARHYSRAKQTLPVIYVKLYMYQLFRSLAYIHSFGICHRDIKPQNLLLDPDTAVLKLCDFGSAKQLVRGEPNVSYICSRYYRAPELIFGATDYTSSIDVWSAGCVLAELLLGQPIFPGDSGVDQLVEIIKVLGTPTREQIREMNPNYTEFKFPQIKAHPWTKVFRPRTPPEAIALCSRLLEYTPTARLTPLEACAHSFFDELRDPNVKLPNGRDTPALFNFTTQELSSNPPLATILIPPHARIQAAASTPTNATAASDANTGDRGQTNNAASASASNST
#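 Test system: GST-fused GSK3beta enzyme, cell-free | Quantity: 1.6 ng GST-GSK3beta enzyme per well | Reagent: 25 µM ATP with peptide substrate | Schedule: 60 min enzyme reaction, room temperature | Signal: Luminescent ADP-Glo measurement of ADP formed | Read-out basis: Score relative to plate controls | Control set: DMSO and 20 µM GW8510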
# CDK5 inh = blocks human CDK5/p35 kinase activity. Recombinant CDK5/p35, ADP-Glo luminescence, 60 min. Q00535+Q15078. inhibition, % at 10 µM. 330,000 compounds, 0.01% hits;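 active = highest replicate inhibition of at least 50% and at least 75% of replicates reaching 50%; inconclusive = only one of the two criteria met; inactive = both criteria failed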;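 note: plate controls were DMSO neutral control for no effect and GW8510 at 10 µM for full effect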
# Active calls of the source: *; ? = inconclusive; . = no result shown; ! = repeats disagree; [ ] = remark or other dose.
SMILES,GSK3 alpha inh,INS-1E GSIS act,HIV Env fusion,STK33 kinase inh,GSK3beta inhib,CDK5 inh
Cc1ccccc1C(=O)NC1CCSC1=O (configuration not stated),-3.3,121.5*,-5.2,-1.4,-2.1,-10.1
COc1ccc(NC(=O)Nc2ccc3c(c2)C(=O)N([C@@H](C)CO)C[C@@H](C)[C@@H](CN(C)Cc2ccc4c(c2)OCO4)OCCCC[C@@H](C)O3)cc1,.,-20.2,10.0[16.7 µM],.,.,.
CC(=NNC(=S)Nc1ccccc1Cl)c1ccccn1,.,-1.3,63.0*,.,.,1.1
Cc1noc(C)c1S(=O)(=O)N(C)C[C@@H]1Oc2ccc(NC(=O)Nc3ccccc3)cc2CC(=O)N([C@@H](C)CO)C[C@@H]1C,.,-12.5,84.8*[16.7 µM],.,.,.
O=[N+]([O-])c1cccnc1Oc1cccnc1,-1.7,-6.2,3.8,-0.7,1.2,-2.1
COC(=O)c1ccc2nc(Nc3nc4ccc(F)cc4s3)sc2c1,-0.6,.,56.9*,-1.0,-2.3,0.1
O=C(CN1CCCN(Cc2ccc(F)cc2Cl)C1=O)NC1CCCCCCC1,-2.0,-21.9,72.2*,-0.2,2.7,0.7
C/C=C/c1ccc2c(c1)O[C@@H](CN(C)C(=O)C1CCC1)[C@@H](C)CN([C@H](C)CO)S2(=O)=O,.,-1.3,-1.5[16.7 µM],.,.,.
Cc1sc2ncnc(N3CCCCC3)c2c1C,.,-25.1,.,0.3,-2.1,-2.8
COc1cccc(S(=O)(=O)N[C@@H]2C=C[C@@H](CC(=O)NCc3ccc(Cl)cc3)O[C@@H]2CO)c1,.,-2.2,2.2[16.7 µM],.,.,.
CO[C@@H]1CN(C)C(=O)c2cc(C#N)ccc2OCC[C@@H]2CC[C@@H](OC)[C@@H](CN(C)C(=O)[C@H]1C)O2,.,14.3,-1.5[16.7 µM],.,.,.
CC=Cc1ccc2n(c1=O)C[C@H]1[C@H](CO)[C@@H](C(=O)N[C@H](C)c3ccccc3)[C@@H]2N1Cc1cccnc1 (mixture of isomers),.,-4.1,.,.,.,.
O=C(NCc1cccs1)c1nc2c(nnn2Cc2ccccc2Cl)c(=O)[nH]1,-3.4,.,110.7*,-0.3,5.7,-1.7
Cc1ccc(-n2cc(CNCCCn3ccnc3C)c(-c3ccc(F)cc3)n2)cc1,.,43.9*,14.4,.,-2.9,-0.6
N#Cc1nccnc1S(=O)(=O)c1cccs1,5.9,134.2*,9.9,-1.5,1.0,.
C[C@@H]1CN([C@@H](C)CO)C(=O)c2cc(NS(=O)(=O)c3cn(C)cn3)ccc2O[C@@H](C)CCCCO[C@@H]1CN(C)C(=O)CCC(F)(F)F,.,4.7,-11.1[16.7 µM],.,.,.
Cc1nc2ccccc2n2c(-c3ccccc3)c3c(=O)n(C)c(=O)n(C)c3c12,59.4*,10.7,-101.1,-1.6,0.3,0.4
COCCn1c(SCC(=O)Nc2ccc(S(N)(=O)=O)cc2)nc2ccccc21,-0.6,.,.,-0.5,2.0,-1.5
Oc1ccc(/C=N/NC(=S)N/N=C/c2ccc(O)cc2)cc1,25.3,8.7,-198.7,30.5*,-8.0,0.4
CCN1/C(=C/c2ccc3cccc(C)c3[n+]2CC)Sc2ccccc21,14.1,-33.9,58.8*,0.3,-38.1,8.4
C[C@@H]1CN([C@@H](C)CO)C(=O)c2cc(NC(=O)Cc3ccccc3)ccc2O[C@@H](C)CCCCO[C@@H]1CN(C)CC1CCCCC1,.,-12.3,-54.5[16.7 µM],.,.,.
COc1ccccc1N1CCN(Cc2ccc(O)c3ncccc23)CC1,-5.1,-25.8,74.8*,-3.4,-3.3,-2.2
CC(C)C[C@H]1CNC(=S)N1C[C@H]1CCCN1C[C@H](Cc1ccccc1)N1C[C@H](Cc2ccc(O)cc2)N(CC2CCCCCC2)C1=S,.,.,-12.7,.,.,.
CCN(C[C@H]1N[C@@](CC)(C(=O)OC)[C@H]2C(=O)N(C)C(=O)[C@@H]12)S(=O)(=O)c1ccc(OC)cc1,-2.5,52.1*,19.8,0.5,.,0.3
CCOc1cc2c3c(c1)C(C)CC(C)(C)N3C(=O)C2=O (configuration not stated),1.8,-16.3,103.5*,3.4,4.9,0.1
SMILES,GSK3 alpha inh,INS-1E GSIS act,HIV Env fusion,STK33 kinase inh,GSK3beta inhib,CDK5 inh
CC1(C(=O)NS(=O)(=O)c2ccc(Cl)s2)CCN1C(=O)C1(c2ccc(Cl)cc2)CC1 (configuration not stated),.,.,-2.7,.,.,.
CN(C)CC(=O)Nc1ccc2c(c1)[C@@H]1C[C@@H](CC(=O)NCc3ccc4c(c3)OCO4)O[C@H](CO)[C@@H]1O2,.,4.0,3.8[16.7 µM],.,.,.
CO[C@H]1CN(C)C(=O)c2ccc(NC(=O)Nc3ccccc3)cc2OC[C@H](C)N(C(=O)CN(C)C)C[C@H]1C,.,10.3,.,.,.,.
O=[N+]([O-])c1ccc(S(=O)Cc2ccccc2)c([N+](=O)[O-])c1 (configuration not stated),.,117.2*,-165.2,.,.,0.9
C[C@@H]1CN([C@@H](C)CO)C(=O)c2cccc(N(C)C)c2O[C@H]1CN(C)C(=O)NC1CCCCC1,.,-11.2,-21.3[16.7 µM],.,.,.
O=C1NC[C@@H](CCCCN2C[C@H](Cc3ccc(O)cc3)N(Cc3ccccc3)C(=O)C2=O)N(CCc2ccc(O)cc2)C1=O,.,4.3,57.3*,.,.,.
CCC(Sc1nnc(C)s1)C(=O)Nc1nccs1 (configuration not stated),2.4,.,-48.7,-1.1,-1.9,1.1
CN(C)CCCN(C(=O)CCOc1ccccc1)c1nc2ccc(F)cc2s1,.,45.4*,10.0,.,.,-1.7
N#Cc1ccc(S(=O)(=O)N2CCCN(c3nc4ccc(Cl)cc4s3)CC2)cc1,-2.1,-3.2,55.2*,-0.6,-1.8,-2.4
Cc1nc(SCC(=O)Nc2c(C)nn(C)c2C)c2cnn(-c3ccccc3)c2n1,-2.7,.,63.8*,-2.4,-0.9,0.4
Cc1cc(C(=O)CSc2ncnc3ccccc23)c(C)n1C1CC1,9.1,-1.0,-6.7,-0.3,.,-0.3
CN1C(=O)c2cc(NC(=O)c3cccs3)ccc2OC[C@H]2O[C@@H](CC(=O)NCCN3CCCCC3)CC[C@H]21,.,6.8,-22.9[16.7 µM],.,.,.
CCC(c1nnnn1-c1ccc2c(c1)OCCO2)N1CCc2ccccc2C1 (configuration not stated),.,54.5*,2.9,.,.,.
C[C@@H]1CN([C@H](C)CO)C(=O)c2cccc(NC(=O)C3CCOCC3)c2O[C@H]1CN(C)Cc1ccc(-c2ccccc2)cc1,.,-42.7,.,.,.,.
O=C(Nc1nc(-c2cc3ccccc3o2)cs1)c1ccc(S(=O)(=O)N2CCCC2)cc1,-0.4,-1.7,56.7*,-1.5,-1.6,-0.4
